Consider 30 molecules from ChEMBL document CHEMBL1135729, “Synthesis and biological evaluation of a new set of pyrazolo[1,5-c]quinazoline-2-carboxylates as novel excitatory amino acid antagonists” (J Med Chem, 2002).

Test [1] addresses Glutamate receptor ionotropic, NMDA 1 (Rattus norvegicus) (UniProt P35439). As to the kind of experiment: (§1) Percent Inhibition by displacing [3H]glycine of N-methyl-D-aspartate glutamate receptor 1 in rat cortical membranes. Format: cell membranes. The settings on record: Membrane; concentration not given here. Details: concentration or dose not given beside the values.
In test [2] the target is Glutamate receptor ionotropic, AMPA (Rattus norvegicus) (UniProt P19491+P19492+P19493+P19490). In words: Percent Inhibition by displacing [3H]AMPA from Ionotropic glutamate receptor AMPA specific binding sites in rat cortical membranes. Conditions: concentration not given here. Format: cell membranes. Details: concentration or dose not given beside the values.
Test [3] addresses Glutamate receptor ionotropic, kainate (Rattus norvegicus) (UniProt P22756+Q01812+P42260+P42264+Q63273). As to the kind of experiment: Percent Inhibition of specific [3H]KA binding to Ionotropic glutamate receptor in rat cortical membranes. Type of test: cell membranes. The settings on record: Membrane; concentration not given here. Details: concentration or dose not given beside the values. Summed up:
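Membranes resuspended (0.5 mg protein/mL) in 0.05 M Tris-citrate, pH 7.4, preincubated at 37 °C for 30 min, then washed three times in ice-cold buffer. Binding run on ice for 60 min with 5 nM [3H]kainate; nonspecific binding defined with 1 mM glutamate. Separation by GF/C filtration.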

Test [4] has as its target T1, Glutamate receptor ionotropic, NMDA 1 (Rattus norvegicus, UniProt P35439). As to the kind of experiment: Displacement of [3H]glycine from N-methyl-D-aspartate glutamate receptor 1 in rat cortical membranes. Format: cell membranes, Membrane.
Test [5] has as its target T2, Glutamate receptor ionotropic, AMPA (Rattus norvegicus, UniProt P19490+P19491+P19492+P19493). In words: Displacement of [3H]AMPA from Ionotropic glutamate receptor AMPA in rat cortical membranes. Format: cell membranes, Membrane.
The target of test [6] is T1, Glutamate receptor ionotropic, NMDA 1. As to the kind of experiment: Inhibition by displacing [3H]-Glycine of N-methyl-D-aspartate glutamate receptor 1 in rat cortical membranes. Type of test: cell membranes, Membrane.
In the next test the target is Glutamate NMDA receptor. In words: Inhibition of stimulated [3H](+)-MK-801 binding to N-methyl-D-aspartate glutamate receptor in rat cortical membranes incubated with 10 uM glutamate and 0.1 uM glycine.
Test [7] deals with T1, Glutamate receptor ionotropic, NMDA 1. The test is described as §1. Format: cell membranes, Membrane.
The target of test [8] is Glutamate receptor ionotropic, kainate. As to the kind of experiment: Inhibition of specific binding […] by displacing [3H]KA, from specific binding sites of Ionotropic glutamate receptor ionotropic kainate in rat cortical membranes. Format: cell membranes, Membrane. Summed up: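 Rat cortical membranes preincubated at 0.5 mg protein/mL in 0.05 M Tris-citrate pH 7.4, 37 °C for 30 min, then washed thrice in ice-cold buffer. Binding on ice for 60 min with 5 nM [3H]kainate, 0.2-0.3 mg protein per assay. Nonspecific binding defined with 1 mM glutamate. Filtration separation.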

The species entered for test [9] is Mus musculus. In words: Concentration that inhibits by 50% depolarization induced by 5M NMDA. Type of test: functional. A digest of the protocol:
(§2)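 Cortical wedge preparation (per Mannaioni et al.). AMPA or NMDA (5 μM) applied for 2 min every 15 min until control peaks were stable, then wedges continuously superfused with antagonist while agonist pulses continued. Afterwards, washout with antagonist-free Krebs and agonist applied every 15 min for 30-60 min to confirm recovery. dc potential between two compartments recorded via Ag/AgCl electrodes. IC50 derived against control peaks; mean ± SEM, n = 4.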

Test [10] has as its target T2, Glutamate receptor ionotropic, AMPA. In words: Inhibition by displacing [3H]AMPA from Ionotropic glutamate receptor AMPA specific binding sites in rat cortical membranes. Type of test: cell membranes.
The species named for test [11] is Mus musculus. As to the kind of experiment: Concentration that inhibits by 50% depolarization induced by 5M AMPA. Format: functional. Summed up: as §2

Where only a bound is given, the exact number is not on record here.

`O=C(O)c1cc2n(n1)C(C(=O)O)Nc1ccccc1-2` (stereo not given): the inhibition worked out at 35% in test [1], 0% in [2] and 11% in [3].

For the molecule `CCOC(=O)c1cc2c3cc([N+](=O)[O-])c(Cl)cc3nc(O)n2n1`, in test [3], the inhibition was 23%.

In the case of `CCOC(=O)c1cc2c3ccccc3[nH]c(=O)n2n1`, the figures for the inhibitory constant (Ki) in test [4] and in test [5] were 33.3 µM and 42 µM, respectively.

For the molecule `O=C(O)C1=NN2C(=O)Nc3cc(Cl)c(Cl)cc3C2C1` (stereo not given), the Ki in [6] was determined as 0.19 µM; in test [5] it was 2.65 µM. For the same molecule, in [3], the inhibition is 17%.

The molecule `CCOC(=O)c1cc2c3ccc(Cl)cc3nc(O)n2n1` came in with an inhibition in test [3] of 15%.

For the molecule `CCOC(=O)c1cc2n(n1)C(C(=O)O)Nc1ccccc1-2` (stereo not given), the inhibition in test [1] came to 15%; in test [2] it was 12%; in test [3], 0%.

Consider `COC(=O)C1=NN2C(=O)Nc3ccccc3C2C1` (stereo not given), for which the inhibition in test [1] amounted to 40%; in test [2] it was 29%; in [3], 0%.

`O=C(O)c1cc2c3ccccc3nc(O)n2n1` showed a concentration for half-maximal inhibition (IC50) on Glutamate NMDA receptor of 10.4 µM. Also, the Ki was found to be 1.41 µM in test [4] and 12.4 µM in [5]. The same molecule gave an inhibition in test [3] of 26%.

For the molecule `O=C(O)C1=NN2C(=O)Nc3cc(Cl)ccc3C2C1` (stereo not given), the Ki was 0.24 µM in test [4] and 7.2 µM in test [5]. The same molecule gave an inhibition in test [3] of 20%.

For `COC(=O)C1=NN2C(=O)Nc3cc(Cl)c(Cl)cc3C2C1` (stereo not given), the results for the Ki in test [4] and in test [5] were 4 µM and 8.5 µM, respectively. The inhibition in test [3] stood at 9%.

For `CCOC(=O)c1cc2c3ccc(Cl)cc3[nH]c(=O)n2n1`, the Ki worked out at 26.5 µM in test [4] and 72 µM in test [5].

For the molecule `CCOC(=O)c1cc2c3cc([N+](=O)[O-])ccc3nc(O)n2n1`, the inhibition was 15% in test [1], 27% in test [2] and 4% in [3].

Consider `O=C(O)c1cc2c3cc([N+](=O)[O-])c(Cl)cc3[nH]c(=O)n2n1`, for which the Ki was 1.1 µM in [7] and 0.74 µM in test [5]. In test [8], the IC50 was determined as 23 µM.

As to `O=C(O)c1cc2c3cc(-n4cnnc4)c(Cl)cc3[nH]c(=O)n2n1`, the IC50 in the test filed under Mus musculus [9] was 20 µM. Also, the Ki in test [5] was determined as 0.14 µM.

In the case of `CCOC(=O)c1cc2c3cc(N)ccc3nc(O)n2n1`, the inhibition is 30% in test [1], 27% in test [2] and 30% in test [3].

For `O=C(O)c1cc2c3cc([N+](=O)[O-])ccc3nc(O)n2n1`, the figures for the inhibition in test [1] and in test [3] were 35% and 24%, respectively. Further, the Ki in test [5] turned out to be 26 µM.

With `O=C(O)C1=NN2C(=O)Nc3ccccc3C2C1` (stereo not given), the Ki in [4] stood at 2 µM; in test [5], 96 µM. Further, the IC50 in test [8] turned out to be 19.5 µM.

As to `O=C(O)c1cc2n(n1)C(C(=O)O)Nc1cc(Cl)ccc1-2` (stereo not given), the inhibition in test [1] worked out at 25%; in test [2], 7%; in test [3], 13%.

`COC(=O)C1=NN2C(=O)Nc3cc(Cl)ccc3C2C1` (stereo not given): the Ki turned out to be 10.6 µM in [4] and 17.3 µM in [5]. Moreover, the inhibition in test [3] stood at 3%.

Consider `O=C(O)c1cc2c3ccc(Cl)cc3nc(O)n2n1`, for which the Ki in [4] was determined as 0.48 µM; in [5], 2.3 µM. Besides, the IC50 in [8] was determined as 60 µM.

Regarding `O=C(O)c1nc2c(=O)[nH]c3cc(Cl)c(-n4cnnc4)cc3n2n1` [TQX-173], the inhibition constant Ki in test [6] was found to be 33.5 µM.

For `CCOC(=O)c1cc2c3cc([N+](=O)[O-])c(Cl)cc3[nH]c(=O)n2n1`, the figures for the Ki in test [4] and in test [5] were 10.6 µM and 8.2 µM, respectively.

`O=C(O)c1cc2c3cc(Cl)c(Cl)cc3[nH]c(=O)n2n1`: the Ki turned out to be 0.16 µM in test [4] and 2.4 µM in [5]. Further, in test [8], the IC50 was determined as 41 µM.

For `COC(=O)c1cc2c3cc(Cl)c(Cl)cc3nc(O)n2n1`, the values for the inhibition in [2] and in [3] were 42% and 10%, respectively. In addition, the affinity in test [4] corresponds to a Ki of 1.3 µM.

Regarding `CCOC(=O)c1cc2n(n1)C(C(=O)O)Nc1cc(Cl)ccc1-2` (stereo not given), the inhibition in [1] stood at 5%; in test [2], 6%; in test [3], 1%.

As to `O=Cc1ccn(-c2cc3c(cc2Cl)nc(O)n2nc(C(=O)O)cc32)c1`, the Ki in test [6] was found to be 8.2 µM; in [10], 0.27 µM. Moreover, the figures for the concentration for half-maximal inhibition (IC50) (in the test filed under Mus musculus [11]; in the test listed under Mus musculus [9]; in test [8]) were 0.5 µM, 25 µM and 5.5 µM, respectively.

Consider `CCOC(=O)c1cc2c3cc(-n4ccc(C=O)c4)c(Cl)cc3nc(O)n2n1`, for which the Ki in test [6] worked out at 57 µM; in test [10], 1.4 µM. The figures for the IC50 in the test listed under Mus musculus [11] and in the test listed under Mus musculus [9] were 1 µM and more than 50 µM, respectively. In [3], this molecule displayed an inhibition of 29%.

Regarding `CCOC(=O)c1cc2c3cc(-n4cnnc4)c(Cl)cc3nc(O)n2n1`, the inhibition in test [1] came out at 18%; in [3] it was 38%. Moreover, the half-maximal inhibitory concentration (IC50) in the test listed under Mus musculus [11] was 1.75 µM; in the test filed under Mus musculus [9], more than 50 µM. Also, in test [5], affinity was put at a Ki of 0.87 µM.

For `CCOC(=O)c1cc2c3cc(N)c(Cl)cc3nc(O)n2n1`, the inhibition in [1] came to 40%; in test [2], 33%; in test [3], 11%.

`CCOC(=O)c1cc2c3ccccc3nc(O)n2n1`: in test [3], the inhibition amounted to 12%.
